# Tb MetRS inh – T. brucei MetRS inhibitors, primary screen, biochemical, luminescence | methionyl-tRNA synthetase (Trypanosoma brucei brucei) | purified T. brucei MetRS, ATP depletion, Kinase-Glo luminescence | inhibition, % at 11.9 µM | actives 0.4% (n = 360,000) | AID 624268, 2012;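 active = inhibition above a per-plate cutoff of the control wells' mean inhibition plus 3 SD, cut at about 5.5% in these data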;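 note: 0% = DMSO wells median and 100% = median of wells with control inhibitor compound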
#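 technique = Kinase-Glo luminescence, ATP depletion format | system = purified MetRS (methionyl-tRNA synthetase) enzyme from Trypanosoma brucei | timing = 15 min preincubation, 2 h reaction, all 25 °C | evaluation = percent inhibition versus plate control medians | dosing = single dose, 11.9 µM final nominal, 0.9% final DMSO | also added = substrates ATP, L-methionine and bulk Escherichia coli tRNA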
# hiPSC survival – enhancers of single-cell hiPSC survival, primary screen, ATPlite luminescence | actives 0.044% (n = 360,000) | 100% = ROCK inhibitor wells, 0% = DMSO | survival enhancement, % at 20 µM; in the data active = survival enhancement above about 18%;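 note: cells exposed to compounds for 16 hours before the ATP read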
# PREPL inh – PREPL enzyme inhibitors, primary screen, biochemical, fluorescence polarization; Prolyl endopeptidase-like (Homo sapiens), Q4J6C6; recombinant PREPL, fluorescence polarization activity-based probe; inhibition, % at 5.96 µM; actives 0.68% (n = 320,000); AID 2751, 2010; in the data active = inhibition above about 43%;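 note: 0% = enzyme with DMSO and 100% = wells lacking enzyme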
# MT1-MMP act inh – blockers of MT1-MMP proenzyme processing, primary screen, HT1080 RFP-PRO-GFP cells, GFP/RFP fluorescence; Matrix metalloproteinase-14 (Homo sapiens), P50281; GFP/RFP ratio fluorescence, overnight; percent of plate control window, DMSO zero; GFP/RFP ratio change, % at 20 µM; actives 0.061% (n = 360,000); AID 651647, 2012;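 active = GFP/RFP ratio change of at least 30% with cell ATP level not reduced by more than half and red fluorescence within 50% of control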
#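 Material: RFP-PRO-GFP reporter HT1080 cells. Dosing: single-point 20 µM compound, 1% DMSO. Controls: DMSO and RFP-L50D-GFP cell wells. Timing: cells overnight before dosing, compound overnight, 37 °C, 5% CO2. Measure: GFP/RFP fluorescence ratio.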
# E coli Lon inh – inhibitors of E. coli Lon protease, primary screen, biochemical, fluorescence polarization; actives 0.42% (n = 360,000); purified E. coli Lon protease; AID 602123, 2011; inhibition, % at 7.94 µM; in the data active = inhibition above about 13%, passing the limit was not always enough;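 note: 0% = enzyme with probe and DMSO and 100% = no enzyme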
# Target sequence (P0A9M0 whole entry, looked up): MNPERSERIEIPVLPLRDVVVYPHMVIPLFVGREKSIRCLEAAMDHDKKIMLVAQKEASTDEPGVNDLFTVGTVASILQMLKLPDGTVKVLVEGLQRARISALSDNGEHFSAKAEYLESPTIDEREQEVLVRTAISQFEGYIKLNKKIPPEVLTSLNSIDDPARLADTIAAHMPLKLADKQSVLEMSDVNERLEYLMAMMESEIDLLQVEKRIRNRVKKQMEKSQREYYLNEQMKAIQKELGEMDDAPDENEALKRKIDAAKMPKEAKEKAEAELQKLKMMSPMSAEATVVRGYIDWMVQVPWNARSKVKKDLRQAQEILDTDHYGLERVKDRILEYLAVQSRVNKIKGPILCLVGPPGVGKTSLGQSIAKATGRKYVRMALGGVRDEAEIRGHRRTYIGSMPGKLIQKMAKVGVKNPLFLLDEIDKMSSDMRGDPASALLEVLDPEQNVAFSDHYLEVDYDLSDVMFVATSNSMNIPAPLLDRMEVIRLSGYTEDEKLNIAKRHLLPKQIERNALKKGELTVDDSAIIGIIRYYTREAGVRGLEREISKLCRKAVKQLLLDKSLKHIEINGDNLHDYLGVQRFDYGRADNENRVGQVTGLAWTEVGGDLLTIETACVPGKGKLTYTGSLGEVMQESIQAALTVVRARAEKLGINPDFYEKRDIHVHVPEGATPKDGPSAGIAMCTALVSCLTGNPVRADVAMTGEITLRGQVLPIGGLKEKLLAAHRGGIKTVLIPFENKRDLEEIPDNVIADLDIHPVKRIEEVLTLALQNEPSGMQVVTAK
# SKN-1 block – suppressors of acrylamide-induced Pgst-4::GFP reporter in worms, primary screen, SKN-1 inhibitor project, whole organism, uHTS, GFP/RFP fluorescence ratio, strain VP596; C. elegans VP596 Pgst-4::GFP/RFP ratio, 24 h; AID 624304, 2012; inhibition, % at 21.8 µM; actives 0.49% (n = 360,000);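 active = interference check ratio from 0.5 to 1.5 plus GFP to RFP signal ratio inhibition reaching or exceeding a fixed threshold, cut at about 30% in these data, passing the limit was not always enough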
# eLon confirm – E. coli Lon protease inhibitor retest, confirmation, biochemical, fluorescence polarization. actives 31% (n = 1,400). shares compounds with E coli Lon inh. AID 602230, 2012. purified E. coli Lon. inhibition, % at 7.94 µM; in the data active = inhibition above about 16%;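 note: 0% = enzyme with probe and DMSO and 100% = no enzyme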
# The depositor's hits bear a star; / = no result shown; + = active, no number; ! = a repeat was not active. Only some compounds are listed: those with a hit (about 1.8% of all), similar ones and a draw of the others.
SMILES,Tb MetRS inh,hiPSC survival,PREPL inh,MT1-MMP act inh,E coli Lon inh,SKN-1 block,eLon confirm
Nc1ncc(-c2ccccc2)c(-c2ccc(O)cc2O)n1,-2,-1,5,-17,22*,-2,7
N#C/C(=C\c1cc2c(cc1Br)OCO2)c1ccc(C(=O)O)cc1,0,1,15,-2,3,10,/
COc1cccc(C(=O)N2CCN(c3ccc(N4CCOCC4)nn3)CC2)c1,-1,0,10,12,8,-6,/
CC(C)CCn1nc(C(=O)OCC(=O)NC(C)c2ccccc2)c2ccccc2c1=O (centres undefined),0,-2,/,0,-1,7,/
Cc1cc2cc(CNC(=O)c3ccc(S(=O)(=O)N4CCCC4)cc3)ccc2n1C,-1,-2,6,16,23*,46*,6
O=C(c1ccc2c(c1)CCN2S(=O)(=O)c1ccccc1)N1CCN(c2ccccc2F)CC1,-1,0,1,-1,18*,4,4
CCn1c(CSc2nnc3ccccn23)nc2cc(C(=O)O)ccc21,-2,2,23,42*,52*,65,42*
OCCN1CCN(CC(O)COCCOc2ccc(Br)cc2)CC1 (centres undefined),0,0,16,4,69*,-10,-2
CCOc1ccc(Nc2nc(NCC(=O)O)nc(N)c2[N+](=O)[O-])cc1,0,0,-11,-3,19*,14,-24
CC(C)Nc1nc(NC(C)C)nc(N(C#N)CCOc2ccc(Cl)cc2Cl)n1,-1,1,-2,-20,3,-9,/
O=C1NC(=O)C2(N1)C(=O)c1cccc3cccc2c13 (centres undefined),0,2,/,-83,+,1,+
O=C1CCCN1CCCNc1nc(NCc2ccccc2)nc2ccsc12,2,-1,/,-9,-8,0,/
CC(NS(=O)(=O)c1ccccc1)C1CC2CCC1C2 (centres undefined),-1,0,-21,-1,23*,-16,-2
Cc1cc(O)c(-c2cc(C(=O)NCCc3ccc(S(N)(=O)=O)cc3)[nH]n2)cc1C,0,0,14,3,-10,-5,/
CC(C)CCN1C(=O)c2cccc3c(N)ccc(c23)C1=O,1,0,21,-124,+,-98,143*
Cc1cccc(Cl)c1NC(=O)N1CCCN(c2ncccc2[N+](=O)[O-])CC1,-1,0,-7,-1,25*,1,-8
Cc1ccsc1C(=O)N1CCN(c2ncc(C(F)(F)F)cc2Cl)CC1,0,0,12,0,23*,-3,-6
CC(NC(=O)COC(=O)C12CC3CC(CC(Br)(C3)C1)C2)c1ccccc1 (centres undefined),0,0,6,-1,26*,8,-1
COc1cccc(-c2nnc(SC(C(=O)c3c[nH]c4ccccc34)c3ccccc3)n2C)c1 (centres undefined),1,1,-8,0,1,4,/
O=C(NNC(=O)c1ccccc1F)c1ccc(-n2cncn2)c([N+](=O)[O-])c1,3,0,6,1,11,-9,/
C1=C(c2ccc(-c3ccccc3)cc2)Nc2ncnn2C1c1ccco1 (centres undefined),-1,3,/,-175,+,-23,70*
COCCN(C(=O)c1ccco1)c1nc(-c2ccccc2)cs1,0,0,-3,2,1,6,/
Cc1nc2nc(C)c(CCC(=O)N3CCOCC3)c(C)n2n1,-1,18,12,7,4,9,/
S=C(Nc1ccc2nc(-c3ccccn3)c(-c3ccccn3)nc2c1)N1CCOCC1,0,0,2,-18,20*,4,7
S=C(NCCc1ccccc1)NCc1cccc(Cl)c1,0,0,-35,4,1,5,/
